In PMC2754042 (Journal of medicinal chemistry, 2008):
pIC50: −log10 of the molar value. Structures can show the parent of a compound that is named as a salt. Where a SMILES comes first, the peptide text is derived from it. The star is where a group is joined. Cbz = O=C(OCc1ccccc1)*

Columns and labels:
[1] = system: plasma membrane electron transport (PMET), HL60 and HL60ρ^0 cells; test: PMET inhibition; assay type: cell-based, human; settings: at 200 µM, 30 min pretreatment
In short: (§1)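 Plasma membrane electron transport assay: leukemic cells (10^5 per well in 0.1 ml) pretreated 30 min with test compound in DMSO (<0.1% final). WST-1 and mPMS then added (final 500 µM and 20 µM). WST-1 reduction followed in real time at 450 nm and expressed as % of control.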

[2] = system: sixty human tumor cell lines; test: NCI sixty cell panel, mean of full panel; assay type: cell-based; settings: for CC50: read-out: pLC50 MG-MID (converted); for IC (TGI): read-out: pTGI MG-MID; for GI50: read-out: pGI50 MG-MID (converted)
NSCLC cell lines = test: NCI sixty cell panel, NSCLC subpanel; assay type: cell-based; settings: Homo sapiens, read-out: pTGI NSCLC
[3] = system: Prostate cancer cell lines; test: cells; assay type: cell-based; settings: Homo sapiens, read-out: pTGI Prostate
Leukemia cell lines = test: NCI sixty cell panel, leukemia subpanel; assay type: cell-based; settings: Homo sapiens; for IC (TGI): read-out: pTGI Leukemia
Melanoma cell lines = test: NCI sixty cell panel, melanoma subpanel; assay type: cell-based; settings: Homo sapiens, read-out: pTGI Melanoma
CNS cancer cell lines = test: cells; assay type: cell-based; settings: Homo sapiens, read-out: pTGI CNS
Breast cancer cell lines = test: NCI sixty cell panel, breast subpanel; assay type: cell-based; settings: Homo sapiens, read-out: pTGI Breast
[4] = system: Ovarian cancer cell lines; test: NCI sixty cell panel, ovarian subpanel; assay type: cell-based; settings: Homo sapiens, read-out: pTGI Ovarian
Colon cancer cell lines = test: NCI sixty cell panel, colon subpanel; assay type: cell-based; settings: Homo sapiens, read-out: pTGI Colon
Renal cancer cell lines = test: NCI sixty cell panel, renal subpanel; assay type: cell-based; settings: Homo sapiens, read-out: pTGI Renal
[5] = system: panel of 36 human tumor cell lines; test: Oncotest 36 cell line assay; assay type: cell-based; settings: four days exposure
In short: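 Panel of 36 lines: 24 derived from patient tumor xenografts passaged subcutaneously in nude mice, 12 commercial. Grown at 37°C, 5% CO2, in RPMI 1640 with 10% fetal calf serum and 0.1 mg/ml gentamicin. Test compound added one day after plating, at 5 concentrations, for four days. DNA content read by propidium iodide fluorescence. Three independent experiments, each in triplicate; IC70 values.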

C-erbB2 = test: Stability of C-erbB2 and β-actin in MCF-7 cells; assay type: cell-based, human; settings: Western blot
In short: (§2)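 MCF7 cells (1×10^6) seeded in six-well plates and grown overnight. Cycloheximide (100 µmol/L) given alone, with MG-132 (10 µmol/L), or with test compound for 8 and 16 h in total. Lysates Western blotted with polyclonal anti-BCA2 (1:800), monoclonal anti-β-actin (1:5000) and monoclonal anti-C-erbB2 (1:2000). Band mean grey value and integrated density expressed relative to control sample; protein levels normalised to β-actin.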

[6] = system: PMET, B1647, HEL and M07e; test: PMET inhibition in human leukemic cell lines B1647, HEL and M07e; assay type: cell-based; settings: read-out: PMET inhibition IC50
In short: as §1

HL60 and HL60 ρ^0 cells = test: 2-day MTT cell proliferation assay in HL60 and HL60ρ0 cells; assay type: cell-based; settings: Homo sapiens, HL-60, 48 h, read-out: IC50 for cell proliferation
In short: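 Cells exposed to test compound for 48 h, then MTT reduction read as a measure of proliferation. IC50 for cell proliferation derived from the readings.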

[7] = system: leukemia cell lines HL-60, K562, MOLT-4, CCRF-CEM, RPMI-8226, SR; test: Hollow fiber assay; assay type: in vivo, human; settings: panel of six leukemia cell lines
HL-60-TB leukemia = test: Human tumor xenograft in nude mice; assay type: in vivo; settings: HL-60-TB leukemia xenograft in nude mice
BCA2 = test: Analysis of BCA2 protein stability in MCF7 cells; assay type: cell-based, human; settings: MCF-7 cells, in the presence of cycloheximide (CHX), 16 h
In short: as §2

| SMILES | CC50 [2] [µM] | IC (TGI) [2] [µM] | GI50 [2] [µM] | further results |
| --- | --- | --- | --- | --- |
| O=C1Nc2ccc(C(=O)O)cc2/C1=C\c1cccc(/C=C2/C(=O)Nc3ccc(C(=O)O)cc32)n1 [Compound 3i] | 89.1 | 83.2 |  | PMET inhibition [1]: inactive |
| O=C1Nc2ccccc2/C1=c1/[nH]c(=O)/c(=C2/C(=O)Nc3ccccc32)[nH]c1=O [Compound 7a] |  |  | 89.1 |  |
| O=C(O)CCC(=O)c1ccc2c(c1)/C(=C\c1cccc(/C=C3/C(=O)Nc4ccc(C(=O)CCC(=O)O)cc43)n1)C(=O)N2 [Compound 3f] |  | 95.5 | 75.9 |  |
| O=C1Nc2ccc(S(=O)(=O)O)cc2/C1=C\c1cccc(/C=C2/C(=O)Nc3ccc(S(=O)(=O)O)cc32)n1 [Compound 3k] |  |  | 97.7 |  |
| CC[C@]1(O)C[C@H]2CN(CCc3c([nH]c4ccccc34)[C@@](C(=O)OC)(c3cc4c(cc3OC)N(C=O)[C@H]3[C@@](O)(C(=O)OC)[C@H](OC(C)=O)[C@]5(CC)C=CCN6CC[C@]43[C@@H]65)C2)C1 [Vincrist ine sulfate, reference compound] |  | 10 | 0.2 | IC (TGI) (NSCLC cell lines): 15.8 µM; IC (TGI) [3]: 6.31 µM; IC (TGI) (Leukemia cell lines): 15.8 µM; IC (TGI) (Melanoma cell lines): 7.94 µM; IC (TGI) (CNS cancer cell lines): 6.31 µM; IC (TGI) (Breast cancer cell lines): 7.94 µM; IC (TGI) [4]: 20 µM; IC (TGI) (Colon cancer cell lines): 3.98 µM; IC (TGI) (Renal cancer cell lines): 20 µM |
| O=C1Nc2cccc(Cl)c2/C1=C\c1cccc(/C=C2/C(=O)Nc3cccc(Cl)c32)n1 [Compound 3b] |  |  | 0.457 | mean IC70 [5]: 0.35 µg/mL; effects on β-actin or the oncogenic receptor C-erbB2 (C-erbB2): No effects; pIC50 [6]: 4.52 to 4.82; IC (TGI) (Melanoma cell lines): 3.16 µM; pIC50 (HL60 and HL60 ρ^0 cells): 5.10 to 5.52; IC (TGI) [4]: 2.82 µM; IC (TGI) (Colon cancer cell lines): 5.01 µM |
| O=C1Nc2ccccc2/C1=C\c1cccc(/C=C2/C(=O)Nc3ccccc32)n1 [Compound 3a] | 14.1 |  | 0.457 | IC (TGI) (Breast cancer cell lines): 2 µM; IC (TGI) (Renal cancer cell lines): 1.62 µM |
| CC(=O)n1c(=O)/c(=C/c2c[nH]c3ccccc23)n(C(C)=O)c(=O)/c1=C/c1c[nH]c2ccccc12 [Compound 8a] |  | 91.2 | 74.1 | PMET inhibition [1]: inactive; IC (TGI) (Renal cancer cell lines): 50.1 µM |
| O=c1[nH]/c(=C\c2c[nH]c3ccccc23)c(=O)[nH]/c1=C\c1c[nH]c2ccccc12 [Compound 9a] |  |  | 81.3 | PMET inhibition [1]: inactive |
| COc1cc2c(cc1C)NC(=O)/C2=C/c1cccc(/C=C2/C(=O)Nc3cc(C)c(OC)cc32)n1 [Compound 3n] |  | 95.5 | 51.3 |  |
| COc1ccc2c(c1)/C(=C\c1cccc(/C=C3/C(=O)Nc4ccc(OC)cc43)n1)C(=O)N2 [Compound 3d] | 39.8 | 7.08 | 1.2 | hollow fiber assay combined i.p. + s.c. score [7]: 22; mean IC70 [5]: 0.56 µg/mL; pIC50 [6]: 4.35 to 4.52; IC (TGI) (Melanoma cell lines): 3.98 µM; distal site antitumor activity in xenograft (HL-60-TB leukemia): did not show significant activity |
| O=C1Nc2ccc(Cl)cc2/C1=C\c1cccc(/C=C2/C(=O)Nc3ccc(Cl)cc32)n1 [Compound 3c] | 16.2 | 3.39 | 1.07 | pIC50 (HL60 and HL60 ρ^0 cells): 5.10 to 5.52 |
| O=C1Nc2ccc(O)cc2/C1=C\c1cccc(/C=C2/C(=O)Nc3ccc(O)cc32)n1 [Compound 3e] | 97.7 | 87.1 | 39.8 | pIC50 [6]: 4.30 to 4.40 |
| O=C1Nc2ccc(F)cc2/C1=C\c1cccc(/C=C2/C(=O)Nc3ccc(F)cc32)n1 [Compound 3h] | 60.3 | 11.7 | 3.24 | IC (TGI) [4]: 25.1 µM |
| COc1ccc2c(c1)/C(=C\c1cccc(/C=C3/C(=O)N(C)c4ccc(OC)cc43)n1)C(=O)N2C [Compound 3p] | 43.7 | 12.3 | 1.74 | GI50 (Leukemia cell lines; read-out: pGI50 Leukemia (converted)): 1.17 µM; IC (TGI) (Breast cancer cell lines): 20 µM; IC (TGI) [4]: 31.6 µM |
| CN1C(=O)/C(=C/c2cccc(/C=C3/C(=O)N(C)c4ccccc43)n2)c2ccccc21 [Compound 3o] | 49 | 26.9 | 8.13 | IC (TGI) [3]: 39.8 µM; IC (TGI) (Leukemia cell lines): 15.8 µM; PMET inhibition [1]: inactive |
| O=C1Nc2ccc(Br)cc2/C1=C\c1cccc(/C=C2/C(=O)Nc3ccc(Br)cc32)n1 [Compound 3j] | 56.2 |  | 8.32 | IC (TGI) [4]: 25.7 µM |
| CC(C)C[C@@H](C=O)NC(=O)[C@H](CC(C)C)NC(=O)[C@H](CC(C)C)NC(=O)OCc1ccccc1 [MG-132, Z-Leu-Leu-Leu-al] (Cbz-Leu-Leu-Leu-aldehyde) |  |  |  | increase of BCA2 protein compared to CHX treatment (BCA2): more than 10 fold |
| Cc1cc2c(cc1O)/C(=C\c1cccc(/C=C3/C(=O)Nc4cc(C)c(O)cc43)n1)C(=O)N2 [Compound 3m] |  | 97.7 | 69.2 |  |
| COc1ccc2[nH]cc(/C=c3\[nH]c(=O)/c(=C/c4c[nH]c5ccc(OC)cc45)[nH]c3=O)c2c1 [Compound 9b] |  |  | 93.3 |  |
| CN(C)c1ccc2c(c1)/C(=C\c1cccc(/C=C3/C(=O)Nc4ccc(N(C)C)cc43)n1)C(=O)N2 [Compound 3g] | 91.2 | 40.7 | 5.37 | PMET inhibition [1]: inactive; IC (TGI) (Renal cancer cell lines): 50.1 µM |
| O=C1Nc2cc(Cl)ccc2/C1=C\c1cccc(/C=C2/C(=O)Nc3cc(Cl)ccc32)n1 [Compound 3l] | 39.8 | 8.71 | 2.04 |  |
